# Data published in ChEMBL document CHEMBL1123533, “Anticonvulsant activity of piperidinol and (dialkylamino)alkanol esters” (J Med Chem, 1986).
# What was measured:
# [1] = Inhibition of [3H]BTX binding to guinea pig voltage-dependent sodium channel
# Mus musculus [2] = species: Mus musculus; test: Antiepileptic (anticonvulsant) activity in mice through maximal electroshock seizure (MES) assay; format: functional, organism-based
# Procedure, shortened: (§1)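 Mice dosed at 30, 100 and 300 mg/kg and tested 30 min after administration. Seizures were evoked by 60-cycle AC, 50 mA, delivered for 0.2 s through corneal electrodes, with saline instilled in the eye first. Protection means abolition of the hind limb tonic extension. MES ED50 was quantified on select compounds.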
# [3] = target: T1, GABA-A receptor; anion channel (Homo sapiens) (UniProt P14867+P47870+P18507+P28472+P48169+Q99928+Q9UN88+P34903+O00591+O14764+Q8N1C3+P18505+P78334+P47869+P31644+Q16445); test: Binding of [3H]- muscimol radioligand against GABA receptor/chloride channel complex at 100 uM; format: protein-complex assay
# Procedure, shortened: (§2)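 Rat brain membranes, about 1000 μg protein, in 50 mM Tris-citrate pH 7.1 with 5 nM [3H]muscimol. Incubated 30 min at 0 °C, test compound at 100 μM. Nonspecific binding was defined with 100 μM GABA. Bound ligand was separated by rapid filtration with one buffer wash, and filter radioactivity was counted.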
# [4] = target: T1, GABA-A receptor; anion channel (Homo sapiens); test: Binding of [3H]- Diazepam radioligand against GABA receptor/chloride channel complex at 100 uM; format: protein-complex assay
# Procedure, shortened: (§3)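 Rat cerebral cortical membranes, about 1000 μg protein, in 50 mM Tris pH 7.4. Incubated with 5 nM [3H]diazepam for 30 min at 0 °C, test compound at 100 μM. Nonspecific binding was defined with 10 μM clonazepam. Ended by rapid filtration with one buffer wash, and retained radioactivity was counted.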
# Mus musculus [5] = test: Antiepileptic (anticonvulsant) activity in mice through maximal electroshock seizure (MES) assay; No anticonvulsant activity at 300 mg/kg; format: functional, organism-based; parameters: dose 300 mg/kg
# Procedure, shortened: as §1
# [6] = target: T1, GABA-A receptor; anion channel (Homo sapiens); test: Inhibition of [3H]TBPS binding to GABA-A receptor at 100 uM; format: protein-complex assay
# Procedure, shortened: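 Rat cerebral cortical membranes, about 1000 μg protein, in 50 mM Tris-citrate pH 7.5 containing 200 mM NaCl with 2 nM [35S]TBPS. Incubated 90 min at 23 °C, test compound at 100 μM. Picrotoxin 10 μM defined nonspecific binding. Ended by rapid filtration with one buffer wash, and filter radioactivity was counted.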
# [7] = target: T1, GABA-A receptor; anion channel (Homo sapiens); test: Binding of [3H]- TBPS radioligand against Gamma-aminobutyric acid receptor at 100 uM; format: protein-complex assay
# [8] = Inhibition of [3H]BTX binding to guinea pig voltage-dependent sodium channel; remark: listed apart in the source
# [9] = target: T1, GABA-A receptor; anion channel (Homo sapiens); test: Inhibition of [3H]muscimol binding to GABA-A receptor at 100 uM; format: protein-complex assay
# Procedure, shortened: as §2
# Mus musculus [10] = test: Antiepileptic (anticonvulsant) activity in mice through maximal electroshock seizure (MES) assay. No activity at 300 mg/kg; format: functional, organism-based; parameters: dose 300 mg/kg
# Procedure, shortened: as §1
# [11] = Inhibition of [3H]BTX binding to guinea pig voltage-dependent sodium channel; remark: listed apart in the source
# [12] = target: Gamma-aminobutyric acid receptor subunit gamma-1 (Rattus norvegicus) (UniProt P23574); test: Inhibition of [3H]- Diazepam binding to Gamma-aminobutyric acid (GABA-A) receptor at 100 uM
# Procedure, shortened: as §3
# Chain of Gamma-aminobutyric acid receptor subunit gamma-1 (Rattus norvegicus) (P23574 whole entry): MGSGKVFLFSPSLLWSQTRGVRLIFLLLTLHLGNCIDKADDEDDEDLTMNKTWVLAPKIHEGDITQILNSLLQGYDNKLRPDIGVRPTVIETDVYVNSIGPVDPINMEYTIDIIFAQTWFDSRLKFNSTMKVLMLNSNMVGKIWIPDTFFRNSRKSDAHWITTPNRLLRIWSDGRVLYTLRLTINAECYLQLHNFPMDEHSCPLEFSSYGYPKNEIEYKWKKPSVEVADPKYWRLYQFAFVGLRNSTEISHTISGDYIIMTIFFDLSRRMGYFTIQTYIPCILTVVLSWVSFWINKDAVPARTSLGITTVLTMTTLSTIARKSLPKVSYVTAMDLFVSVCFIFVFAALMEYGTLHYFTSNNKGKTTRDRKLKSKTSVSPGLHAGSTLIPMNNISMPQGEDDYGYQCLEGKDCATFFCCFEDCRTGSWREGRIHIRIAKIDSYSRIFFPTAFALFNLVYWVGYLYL
Structure (SMILES),IC50 [1] [µM],EC50 (Mus musculus [2]) [mg/kg],EC50 (Mus musculus [5]),other results
CN1CCC(OC(=O)c2ccccc2CCc2ccccc2)CC1,5.4,25,,inhibition [3]: 27%; inhibition [4]: 50%
COc1ccc(C(=O)OC2CCN(C)CC2)cc1OC,> 10,,Not Active,
CCN(CC)CCOC(=O)c1ccccc1-c1ccccc1,7.5,10,,inhibition [6]: 4%; inhibition [3]: 31%; inhibition [4]: 26%
Cc1ccc(C(=O)OC2CCN(C)CC2)cc1,10,,Not Active,
CN1CCC(OC(=O)c2cccc(O)c2)CC1,> 10,,Not Active,
COc1ccc(CCC(=O)OC2CCN(C)CC2)cc1OC,> 10,,Not Active,
CN1CCC(OC(=O)c2ccccc2Br)CC1,> 10,,Not Active,
CN1CCC(OC(=O)c2ccccc2COc2ccccc2)CC1,> 10,26,,inhibition [3]: 35%; inhibition [4]: 37%; Stimulation [7]: 37%
CN1CCC(C)(OC(=O)c2ccccc2-c2ccccc2)CC1,3.8,,Not Active,
CCN(CC)CCCOC(=O)c1ccccc1-c1ccccc1,,7.8,,inhibition [6]: 47%; IC50 [8]: 4.6 µM; inhibition [3]: 59%; inhibition [4]: 51%
CN1CCC(OC(=O)c2ccccc2Cc2ccccc2)CC1,3.4,< 30,,
CCN(CC)CCOC(=O)c1ccccc1CCc1ccccc1,3.9,< 300,,
CCC1(c2ccccc2)C(=O)NC(=O)NC1=O [PHENOBARBITAL],,22,,
CN1CCC(OC(=O)c2ccccc2-c2ccccc2)CC1,10,12,,
Cc1cc(C)c(C(=O)OC2CCN(C)CC2)cc1C,> 10,,,inhibition [4]: 37%; Stimulation [7]: 3%; inhibition [9]: 57%; EC50 (Mus musculus [10]): 46 mg/kg
COc1cccc(C(=O)OC2CCN(C)CC2)c1,,< 100,,
CN1CCC(OC(=O)c2ccc(-c3ccccc3)cc2)CC1,10,< 100,,
CN1CCC(OC(=O)c2ccccc2C(=O)c2ccccc2)CC1,,,Not Active,IC50 [11]: > 10 µM; inhibition [3]: 21%; inhibition [4]: 46%; Stimulation [7]: 1%
CN1CCC(OC(=O)c2ccc(Cl)cc2)CC1,> 10,,Not Active,
COc1ccccc1C(=O)OC1CCN(C)CC1,> 10,,Not Active,
O=C1NC(=O)C(c2ccccc2)(c2ccccc2)N1 [PHENYTOIN],,9.5,,
CN1CCC(OC(=O)c2ccc3ccccc3c2)CC1,> 10,< 100,,
Cc1[nH]c(C)c(C(=O)OC2CCN(C)CC2)c1C,> 10,,Not Active,
CCC(=O)OC1CCN(C)CC1,,,Not Active,Stimulation [12]: -14%; IC50 [11]: > 10 µM; inhibition [3]: 10%; Stimulation [7]: 9%
CN1C(=O)CC(C)(c2ccccc2)C1=O (configuration not stated) [METHSUXIMIDE],,76,,
CN1CCC(OC(=O)c2ccccc2Oc2ccccc2)CC1,3.6,,Not Active,
CN1CCC(C)(OC(=O)c2ccccc2CCc2ccccc2)CC1,3.2,28,,inhibition [3]: 40%; inhibition [4]: 42%; Stimulation [7]: 50%
CCN(CC)CCCOC(=O)c1ccccc1CCc1ccccc1,6,< 30,,
CCN(CC)CC(C)OC(=O)c1ccccc1-c1ccccc1 (configuration not stated),6.8,< 30,,
